Assay outcomes as filed in PubChem BioAssay.
tolC growth inh = growth inhibitors of E. coli BW25113 tolC mutant. growth inhibition, % at 10 µM (by protocol). actives 2.2% (n = 65,000). AID 573. OD615;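 active means growth inhibition at or above a cutoff equal to the mean over every tested compound plus 3 SD, cut at about 60% in these data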;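 further: growth measured after 20 h incubation at 37 °C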
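test system = E. coli BW25113 ΔtolC::kan bacteria | medium = LB with kanamycin 50 µg/mL | signal = OD at 615 nm | schedule = 37 °C, 20 h exposure | evaluation = % inhibition of E. coli growth | compound dosing = one dose of 10 µM final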
PostGolgi yeast = growth inhibition of a yeast mutant, post-Golgi transport screen | post-Golgi transport phenotypic cell assay | inhibition, % at 10 µM | actives 0.9% (n = 98,000);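 further: yeast cells grown in 1536-well plates; yeast grown about 18 h at 30C before absorbance read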
Her2 expr inh = inhibitors of human Her2 kinase expression | P04626 | SKBR-3 HER2 protein level, AlphaScreen, 18-24 h; active compounds read low | HER2 level % of control, % at 10 µM | actives 0.69% (n = 65,000);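 active means HER2 level under 5% of the carrier-only control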;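 further: 100% = DMSO carrier and 0% = 500 nM PU-H71 HSP90 inhibitor; lower value means stronger loss of Her2 protein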
Target sequence (P04626 whole entry, looked up): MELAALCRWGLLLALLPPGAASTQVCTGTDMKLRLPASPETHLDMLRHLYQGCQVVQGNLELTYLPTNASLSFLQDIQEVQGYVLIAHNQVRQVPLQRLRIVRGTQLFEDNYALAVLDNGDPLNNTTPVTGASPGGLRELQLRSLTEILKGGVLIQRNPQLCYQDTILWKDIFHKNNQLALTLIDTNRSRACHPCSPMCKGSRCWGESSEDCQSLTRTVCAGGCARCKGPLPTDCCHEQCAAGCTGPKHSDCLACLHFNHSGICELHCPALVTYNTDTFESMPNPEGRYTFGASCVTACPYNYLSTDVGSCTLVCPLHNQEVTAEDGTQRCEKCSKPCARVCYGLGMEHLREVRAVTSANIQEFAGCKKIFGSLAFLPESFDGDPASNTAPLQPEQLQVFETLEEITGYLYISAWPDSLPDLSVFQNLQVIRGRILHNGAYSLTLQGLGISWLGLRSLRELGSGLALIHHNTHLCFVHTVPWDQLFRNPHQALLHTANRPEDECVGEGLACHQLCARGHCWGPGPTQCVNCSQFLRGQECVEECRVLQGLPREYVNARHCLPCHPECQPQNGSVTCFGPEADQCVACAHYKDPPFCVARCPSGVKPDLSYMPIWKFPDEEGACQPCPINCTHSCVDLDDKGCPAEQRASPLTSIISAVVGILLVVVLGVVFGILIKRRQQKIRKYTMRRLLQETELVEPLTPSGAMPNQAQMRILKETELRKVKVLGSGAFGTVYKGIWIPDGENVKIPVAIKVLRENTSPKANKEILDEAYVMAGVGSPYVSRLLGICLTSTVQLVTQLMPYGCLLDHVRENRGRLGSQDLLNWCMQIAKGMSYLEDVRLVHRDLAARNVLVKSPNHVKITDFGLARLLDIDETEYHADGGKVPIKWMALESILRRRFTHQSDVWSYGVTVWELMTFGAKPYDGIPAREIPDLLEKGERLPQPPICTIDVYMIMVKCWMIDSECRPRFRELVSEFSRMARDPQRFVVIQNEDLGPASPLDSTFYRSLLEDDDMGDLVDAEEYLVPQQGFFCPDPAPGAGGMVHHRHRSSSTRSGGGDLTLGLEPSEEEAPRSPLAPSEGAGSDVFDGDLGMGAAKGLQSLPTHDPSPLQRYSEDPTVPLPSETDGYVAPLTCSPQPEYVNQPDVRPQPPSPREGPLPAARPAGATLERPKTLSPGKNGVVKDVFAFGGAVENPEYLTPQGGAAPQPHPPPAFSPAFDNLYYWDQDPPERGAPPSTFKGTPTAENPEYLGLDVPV
PostGolgi ctrl = inhibits growth of the yeast control strain; efflux-deficient yeast background strain, growth absorbance A615, 16 h; inhibition, % at 10 µM; actives 5% (n = 98,000)
Ecoli WT expand = growth inhibitors of E. coli BW25113 wild type. OD600 absorbance. growth inhibition, % at 100 µM. actives 0.15% (n = 98,000). AID 710;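 active means growth inhibition above about 50% at one test dose, limit read from the data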;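 further: growth measured after 20 h incubation at 37 °C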
Numbers without * were called inactive; · = not tested or not shown. Only some compounds are listed: those with a hit (about 6.6% of all), similar ones and a draw of the others. Unless noted, no stated cut-off is given here; in the data, active means inhibition above about 30%; inactive means the rest.

SMILES	tolC growth inh	PostGolgi yeast	Her2 expr inh	PostGolgi ctrl	Ecoli WT expand
CCOC(=O)c1c(CN2CCOCC2)n(-c2ccccc2)c2cc(Br)c(OC)cc12	·	-1	·	54*	-25
CCOc1ccc(C)cc1S(=O)(=O)n1ccc(C)n1	-3	-5	100	11	6
COc1ccc(C(=O)c2ccccc2)c(O)c1	11	-6	101	-1	3
COc1ccc2[nH]c(=O)c(CN(CCCN(C)C)C(=O)Nc3ccc(F)cc3)cc2c1	-3	2	101	10	3
CCn1c(=O)c2cc(C(=O)N3CCN(C(=O)c4ccco4)CC3)sc2c2ccccc21	98*	·	68	·	·
CCCC(=O)NCCCc1nc2ccccc2n1CC	-18	-2	87	8	-4
Nc1nc(Cl)cc(N2CCC(c3cc(-c4ccc(Cl)cc4Cl)n[nH]3)CC2)n1	·	43*	·	82*	6
CCn1c(SCC(=O)N2CCCc3ccccc32)nnc1-c1ccco1	2	49*	97	1	-2
Cc1ccc(SC(C)C(=O)Nc2ncn[nH]2)cc1 (configuration not stated)	-4	42*	99	-4	5
Nc1ccc(Sc2nnnn2-c2ccccc2)c(Cl)c1	15	23	105	8	3
Cc1ccc(S(=O)(=O)N2CCc3ccccc3C2CN2C(=O)c3ccccc3C2=O)cc1 (configuration not stated)	·	-4	·	26	-12
Cc1ccc(Cl)cc1N1CCN(Cc2nnnn2Cc2ccco2)CC1	65*	4	91	38*	-15
CCOC(=O)c1oc2ccc(S(=O)(=O)n3nc(-c4ccc(C)cc4)cc3N)cc2c1C	·	10	·	32*	-10
COCCN(C(=O)CSc1nnc(Nc2ccccc2F)s1)c1c(N)n(Cc2ccccc2)c(=O)[nH]c1=O	·	-5	·	-3	7
CN(C)/C=C/C(=O)c1nnn(C2CCCCC2)c1NC1CCCCC1	6	-6	68	31*	5
O=C(NC(Cc1c[nH]c2ccccc12)C(=O)O)c1ccco1 (configuration not stated)	·	-8	·	30*	6
COc1ccc(N2CCN(CC(=O)Nc3nc4c(s3)CC(C)CC4)CC2)cc1 (configuration not stated)	100*	0	119	8	-12
Cc1nn(Cc2cccc(C(=O)N3N=C(C(F)F)CC3(O)C(F)F)c2)c(C)c1[N+](=O)[O-] (configuration not stated)	·	-3	·	5	-9
COC(=O)[C@H](C)NC(=O)NC(C)CCc1ccccc1 (some centres not stated)	·	6	·	36*	10
CCOc1ccccc1C(=O)NC(C(=O)OCC(=O)Nc1nnc(-c2ccccc2)o1)C(C)C (configuration not stated)	87*	20	105	6	4
O=c1c2ccccc2n(Cc2ccc(Cl)cc2)c(=O)n1Cc1ccco1	12	-2	62	75*	-7
S=c1nc(-c2ccccc2)n(Cc2ccco2)c2c1CCCC2	-3	-5	87	5	3
Cc1nn(C)cc1CN(C)C(=O)c1sc2cccc(Cl)c2c1Cl	19	1	99	16	4
O=C(CSc1nnnn1C1CCCCC1)Nc1nc2c(s1)CCCC2	98*	18	89	12	3
CCn1c(SCC(=O)N2CCCC2)nc2ccccc2c1=O	-7	-5	116	12	-4
SMILES	tolC growth inh	PostGolgi yeast	Her2 expr inh	PostGolgi ctrl	Ecoli WT expand
COc1ccccc1N1CCN(C(=O)C(F)F)CC1	-1	0	59	1	-5
COc1ccccc1-c1cc(C(F)(F)F)nc(N2CCCCC2)n1	·	5	·	0	6
Nc1ccccc1-c1nnc(SCc2ccccc2F)[nH]c1=O	11	-5	86	11	-6
CN(CC(=O)NC(=O)NCc1ccco1)Cc1nc2ccccc2c(=O)[nH]1	3	-9	-33*	21	6
CCOc1ccc(Nc2cc(C)nc(-n3nc(C)cc3C)n2)cc1	72*	12	40	19	10
CCc1ccc2oc(-c3cccc(NC(=O)c4cccnc4)c3)nc2c1	37	2	52	74*	-7
O=C(c1c(O)c2ccccc2oc1=O)C1CCC1	12	-1	107	14	20
O=C(Cc1cscn1)c1ccc(O)cc1O	7	9	-18*	-3	14
O=C(CSc1nc2ccccc2o1)Nc1nc2ccccc2s1	33	-4	68	-6	-4
Cn1c(=O)oc2cc(S(=O)(=O)Nc3cccc4c3CCCC4)ccc21	20	0	97	12	-1
O=C(Nc1c2c(nn1-c1ccc(F)cc1)CS(=O)(=O)C2)C12CC3CC(CC(C3)C1)C2	2	5	121	9	-3
CCC(=O)N1CCN(c2nc3ccccc3s2)CC1	·	1	·	-3	5
CCCCC(c1nnnn1Cc1ccco1)N1CCN(c2nc3ccccc3s2)CC1 (configuration not stated)	39	94*	100	46*	-5
CCCOC(=O)c1ccc(-c2c(C)noc2-c2ccc(OC)cc2O)o1	99*	4	90	29	-6
O=C(CCNc1n[nH]c(=O)[nH]c1=O)N1CCOCC1	3	10	90	13	-2
CCOc1cccc(NC(=O)C2CC(=O)N(C)C(=Nc3cccc(F)c3)S2)c1 (configuration not stated)	88*	-2	96	16	-2
COCCN1C(=O)c2oc3ccccc3c(=O)c2C1c1ccc(O)c(OC)c1 (configuration not stated)	-8	-1	95	6	2
NC(=O)C1CCN(C(=O)c2ccc(CS(=O)(=O)c3c(Cl)cccc3Cl)o2)CC1	-6	1	84	-2	2
O=S(=O)(c1ccc(Br)cc1)N1CCN(c2ccc3nnc(-c4ccccc4)n3n2)CC1	·	16	·	56*	-12
c1ccc(-c2nc(CSc3n[nH]c(-c4cccs4)n3)cs2)cc1	·	-1	·	34*	-6
O=C(Nc1ccncc1)c1cc(F)cc(F)c1	·	-2	·	3	11
CC(=N/O)/C(=N\O)c1ccc(C)o1	-5	-7	112	-7	-5
CN1CCN(c2nc(-c3ccncc3)nc3ccccc23)CC1	14	-3	105	-1	2
O=C(Cn1ncc2c(=O)oc3ccccc3c21)N1CCN(c2ccccn2)CC1	-2	35*	108	12	4
CCOC(=O)c1ccccc1NC1c2ccccc2C(=O)N1c1cc(C)ccn1 (configuration not stated)	·	2	·	55*	-8
Cn1c(-c2c(N)n(CCc3ccccc3)c3nc4ccccc4nc23)nc2ccccc21	·	88*	·	78*	-21
S=C(c1ccc(-c2cc(Cl)ccc2Cl)o1)N1CCOCC1	59	-5	83	22	-4
O=c1c2ccccc2nc(SCc2ccccc2)n1Cc1ccco1	35	19	117	18	-9
